# Screening data deposited in PubChem BioAssay by several laboratories.
# An excerpt weighted towards active compounds, which were near 9.6% of everything screened.
# b-catenin transl = beta-catenin nuclear translocation modulation; HeLa beta-catenin nuclear translocation, immunofluorescence imaging; nuclear translocation activity, % at 5 µM; 190,000 compounds, 0.3% hits; AID 1665;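 active = nuclear translocation activity above 50% at 5 µM, with a well cell count of 50 or more; inconclusive = wells under 50 cells across six images, flagged as toxic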;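 also: per-cell ratio of nuclear to cytoplasmic median beta-catenin stain intensity; plate controls were DMSO negative control for no effect and GSK-3 inhibitor IX positive control for full effect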
#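 test system = HeLa cells, endogenous beta-catenin | dosing = single 5 µM dose plus 0.02–20 µM confirmation series | times = compound treatment 24 h, 37°C, 5% CO2 | technique = beta-catenin immunofluorescence imaging with DAPI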
# MT stabilizer = microtubule stabilization, imaging screen. HeLa tubulin immunostaining HCS, 24 h; share of cells brighter than vehicle mean+2SD. % tubulin-high responders, % at 10 µM. 200,000 compounds, 0.83% hits;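 active = plate Z-score above 3 for both tubulin-high and condensed-nucleus cell shares, with cell loss under 80%, at 10 µM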;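 also: anti alpha tubulin signal scored within the nucleus-defined area of each cell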
# Lmaj promast = reduces viability of Leishmania major promastigotes. resazurin fluorescence viability. AID 1063. 200,000 compounds, 9% hits. inhibition, % at 10 µM; in the data active = inhibition above about 50%;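 also: promastigotes grown with compound for 44 hours at 28 °C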
# Ba/F3 V617F tox = loss of viability in JAK2V617F-driven Ba/F3 cells; Ba/F3 EpoR-JAK2V617F viability, ATP luminescence; inhibition, % at 5.6 µM; 220,000 compounds, 1.1% hits; AID 1446;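 active = inhibition above the campaign mean plus 3 SD over all tested compounds, cut at about 24% in these data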;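 also: cytokine-independent growth of Ba/F3 cells driven by EpoR plus mutant JAK2; 0% = DMSO-treated cells and 100% = JAK inhibitor I control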
# BaF3 parental = parental Ba/F3 viability inhibition as JAK2V617F counter-screen; 220,000 compounds, 1.1% hits; CellTiter-Glo ATP luminescence; inhibition, % at 5.6 µM;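 active = inhibition above a per-campaign cutoff, the mean inhibition of all tested compounds plus 3 SD, cut at about 27% in these data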;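 also: 0% = DMSO wells and 100% = JAK Inhibitor I control wells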
# APP 5UTR inh = APP translation inhibition; 190,000 compounds, 0.82% hits; SH-SY5Y APP 5'UTR-luciferase reporter, luminescence; inhibition, % at 2 µM; AID 1285;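 active = inhibition above a set limit, derived from the sample mean plus 3 SD, cut at about 45% in these data; inconclusive = one replicate passes the limit while the other fails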
# Lmaj promast 1uM = inhibitors of Leishmania major promastigote growth, repeat at 1 uM | AID 1258 | 1,100 compounds, 13% hits | shares compounds with Lmaj promast | inhibition, % at 1 µM | L. major promastigote growth, resazurin fluorescence, 48 h;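 active = inhibition above about 50% in both repeat tests, limit read from the data; inconclusive = one repeat under the set limit, the other over it; inactive = both repeats under the set limit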
# BaF3 tox 2 = reduces parental Ba/F3 viability, JAK2V617F counter-screen; shares compounds with Ba/F3 V617F tox; CellTiter-Glo luminescence; cells kept alive by added IL-3; inhibition, % at 5.6 µM; 580 compounds, 31% hits; AID 1520;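 active = cell growth inhibition above the hit limit set in the earlier mutant JAK2 cell screen, cut at about 27% in these data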;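 also: plate controls were DMSO-treated cells for no effect and JAK Inhibitor I control wells for full effect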
# JAK2V617F conf = Ba/F3 EpoR-JAK2V617F viability loss, confirmation | shares compounds with Ba/F3 V617F tox | CellTiter-Glo luminescence | inhibition, % at 5.6 µM | 580 compounds, 66% hits;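 active = mean inhibition above the hit cutoff derived in the earlier primary screen, cut at about 25% in these data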;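 also: 0% = DMSO-treated cells and 100% = JAK inhibitor I control wells; higher means lower luminescence from reduced cell ATP and viability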
# Active calls of the source: *; u = inconclusive; x = not tested or not shown.
SMILES,b-catenin transl,MT stabilizer,Lmaj promast,Ba/F3 V617F tox,BaF3 parental,APP 5UTR inh,Lmaj promast 1uM,others
COc1nc(NCC2CCCO2)nc(N2CC3CC(C2)c2cccc(=O)n2C3)n1 (stereo not given),-1,x,x,-4,-9,x,x,
CC(C)C[C@H](NC(=O)[C@@H]1CCCN1C(=O)[C@@H](N)Cc1ccc(O)cc1)C(=O)NCC(N)=O,-1,4,-7,-2,7,11,x,
COc1ccc(-c2cc(-c3ccccc3)[n+](C)c(-c3ccccc3)c2)cc1,-3,1,100*,99*,76*,-2,11,
CC(=O)c1ccc2c(c1)C1C(Cl)C(Sc3ccccc3[N+](=O)[O-])CC1C(c1ccccc1[N+](=O)[O-])N2 (stereo not given),0,4,54*,2,6,-9,16,
C[C@H]1CCC/C=C/C2C[C@H](O)CC2[C@H](O)/C=C/C(=O)O1 (stereo not given in full),31,23,-7,38*,6,91*,x,BaF3 tox 2=107*;JAK2V617F conf=78*
CC(N)Cc1ccccc1Sc1ccc(O)cc1 (stereo not given),-2,4,88*,11,13,-1,x,
CC(C)N1C(=O)CC2(CC[N+](C)(CCOC(=O)C(O)(c3ccccc3)c3ccccc3)CC2)C1=O (stereo not given),0,2,93*,3,2,0,-3,
O=C1NC(=O)N(c2ccccc2F)C(=O)/C1=C/c1ccc(Oc2ccc([N+](=O)[O-])cn2)cc1,0,1,0,3,6,-7,x,
CCN(CC)P(=O)(c1nccn1C)N(CC)CC,6,3,-2,3,1,10,x,
COC(=O)C1CN(C#N)N(c2ccc(Cl)cc2)C12c1ccccc1-c1ccccc12 (stereo not given),x,21,100*,95*,29*,94*,101*,
Cc1cccc(OP(N)(=O)Oc2cccc(C)c2C)c1C,0,x,x,-2,0,x,x,
Cc1ccc(S(=O)(=O)N(C)CCCC(=O)N2CCN(c3ccccn3)CC2)cc1,3,1,90*,-1,2,-13,x,
Cc1cccc(C)c1OP(N)(=O)OCC(F)(F)F (stereo not given),x,1,68*,-1,3,-7,-3,
Cc1cc(OCCN2CC2)c2ccccc2n1,1,x,x,0,2,x,x,
Cc1nc2c(=O)n(C)c(=O)nc-2n(C)n1,0,2,101*,99*,101*,6,101*,
Cc1ccsc1C(=O)C1CCCN(Cc2ccn[nH]2)C1 (stereo not given),-2,3,6,1,8,-11,x,
Cc1ccc(CN2CCN(Cc3ccccc3)CC2)cc1,-1,2,19,1,3,5,x,
c1cc2n(c1)-c1c(ccc3c1OCO3)CNC2c1ccc2c(c1)OCO2 (stereo not given),11,16,14,-1,2,-5,x,
CC1(C)C[C@H]2C=C(C=O)[C@]3(C=O)C[C@]3(C)[C@H]2C1,5,4,84*,63*,6,96*,-8,BaF3 tox 2=103*;JAK2V617F conf=100*
O=C(O)c1[nH]c(=O)[nH]c(=O)c1F,-3,x,x,64*,5,x,x,BaF3 tox 2=20;JAK2V617F conf=67*
Cc1ccc(OCC(=O)N2CCN(Cc3cccnc3)CC2)cc1,-4,4,3,3,2,-2,x,
Cc1cccc(OP(=O)(Nc2cccnc2)Oc2cccc(C)c2)c1,x,2,92*,1,4,0,u,
c1ccc2[nH]c(CCNC3CCCCC3)nc2c1,-6,2,9,49*,1,-2,x,BaF3 tox 2=-1;JAK2V617F conf=-2
CC1CCC/C=C/C2CC(O)CC2C(O)/C=C/C(=O)O1 (stereo not given),x,35,-1,62*,0,94*,x,BaF3 tox 2=103*;JAK2V617F conf=67*
O=C(Nc1ccccc1)N1CCC2(CC1)OCCO2,-2,3,2,30*,6,-17,x,BaF3 tox 2=-7;JAK2V617F conf=-10
SMILES,b-catenin transl,MT stabilizer,Lmaj promast,Ba/F3 V617F tox,BaF3 parental,APP 5UTR inh,Lmaj promast 1uM,others
COc1ncccc1C(=O)NCC(CC(=O)O)c1ccccc1 (stereo not given),x,3,-7,-4,1,-8,x,
CN1c2ccc([N+](=O)[O-])cc2CC2(C(=O)NC(=O)N(c3ccc(Br)cc3)C2=O)C1c1ccccc1 (stereo not given),7,3,75*,-1,5,-6,x,
O=C1C2CCN(CC2)C1Cc1ccc(OCCOc2ccccc2)cc1 (stereo not given),-5,3,100*,-1,8,-3,97*,
CCCCCCCn1c(=O)c(C(=O)Nc2cnccn2)c(O)c2ccccc21,2,x,x,-1,-3,x,x,
O=C(Nc1ccc(F)cc1)N1CC2CC(C1)c1cccc(=O)n1C2 (stereo not given),1,3,-1,4,2,9,x,
CC(=O)Cc1c[nH]c2ccccc12,0,x,x,-4,1,x,x,
C=CCn1c(O)c(/C(C)=N/N2CCCCC2)c(=O)[nH]c1=O,2,x,x,-1,-6,x,x,
CCCCCn1c(=O)c(C(=O)Nc2nc(CC(=O)OCC)cs2)c(O)c2ccccc21,3,2,90*,0,2,4,x,
COc1cccc(C(=O)C2CCCN(Cc3ccccn3)C2)c1 (stereo not given),0,2,2,-1,-1,-26,x,
CC1(C)C(C(=O)NN2C(=O)c3ccccc3C2=O)C1(C)C,-7,3,-1,-2,1,-7,x,
C/C(=C\c1ccc(N(C)C)cc1)[N+](=O)[O-],0,3,100*,32*,-1,32,x,BaF3 tox 2=-3;JAK2V617F conf=74*
O=S1(=O)CC2(N3CCOCC3)CCCCCCC21 (stereo not given),0,5,3,-2,-2,-16,x,
CC(=O)C1C2c3ccccc3OC1(C)N=c1s/c(=C/c3cn(C)nc3C)c(=O)n12 (stereo not given),4,5,-9,-1,3,-15,x,
